The values that follow come from ChEMBL document CHEMBL1152519, “Synthesis, structural activity-relationships, and biological evaluation of novel amide-based allosteric binding site antagonists in NR1A/NR2B N-methyl-D-aspartate receptors” (Bioorg Med Chem, 2009).

In data set [1] the target is T1, Glutamate NMDA receptor; Grin1/Grin2b (Rattus norvegicus) (UniProt P35439+Q00960). Nature of the data set: Antagonist activity at rat recombinant NR1/NR2B receptor expressed in Xenopus laevis oocytes assessed as noncompetitive inhibition of glutamate/glycine-induced current at 0.054 uM by two electrode voltage clamp method. In kind it is functional, cell-based. Conditions: Oocyte. The method, boiled down:
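TEVC on rat NR1/NR2B oocytes at −40 mV. Inhibition by 0.054 μM compound measured while glutamate or glycine was raised 10-fold above the control 50 μM glutamate/30 μM glycine. Response given as percent of control; n = 4.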
On the technique in general: Two-electrode voltage clamp is typically applied to oocytes expressing channels or transporters.

In data set [2] the target is Glutamate NMDA receptor; GRIN1/GRIN2B (Homo sapiens, UniProt Q05586+Q13224). Nature of the data set: Antagonist activity at human recombinant NR1/NR2B receptor expressed in frog oocytes assessed as inhibition of glutamate/glycine-induced current at 3 uM by two electrode voltage clamp method. Conditions: Oocyte. The data set is classed as functional, cell-based.
In data set [3] the target is Glutamate receptor ionotropic, NMDA 1/NMDA 2B (Mus musculus, UniProt P35438+Q01097). Nature of the data set: Antagonist activity at mouse recombinant NR1/NR2B receptor expressed in frog oocytes assessed as inhibition of glutamate/glycine-induced current by two electrode voltage clamp method. The data set is classed as functional, cell-based, Oocyte. The method, boiled down:
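Xenopus oocytes injected with 3–5 ng NR1 and 7–10 ng NR2 cRNA, kept in Barth's solution at 15 °C, recorded 2–7 d later at 23 °C under two-electrode voltage clamp at −40 mV. Bath was 90 NaCl, 1 KCl, 10 HEPES, 0.5 BaCl2 (mM), pH 7.4/7.6, plus 10 μM EDTA. Glutamate (50–100 μM) plus glycine 30 μM was applied, then 5–8 inhibitor concentrations. Leak-corrected; n = 11 oocytes from 2 frogs.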

Data set [4] addresses T1, Glutamate NMDA receptor; Grin1/Grin2b (Rattus norvegicus). Briefly: Antagonist activity at rat recombinant NR1/NR2B receptor expressed in Xenopus laevis oocytes assessed as inhibition of glutamate/glycine-induced current at 3 uM by two electrode voltage clamp method relative to control. The data set is classed as functional, cell-based. Conditions: Oocyte. The method in brief:
(§1)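 Xenopus oocytes injected with NR1-1a (3–5 ng) plus NR2A, 2B, 2C or 2D cRNA (7–10 ng), kept at 15 °C. Voltage clamp at −40 mV. Responses to 50 μM glutamate + 30 μM glycine with 3 μM compound, as % of response without compound. NR2A oocytes pre-loaded with 50 μM BAPTA-AM. Mean ± SEM, 4–10 oocytes; paired t-test.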

Data set [5] deals with Glutamate receptor 1 (Rattus norvegicus) (UniProt P19490). Nature of the data set: Antagonist activity at rat recombinant GluR1 expressed in Xenopus laevis oocytes assessed as inhibition of glutamate-induced current at 3 uM by two electrode voltage clamp method relative to control. In kind it is functional, cell-based. Conditions: Oocyte. The method, boiled down:
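GluR1 homomers expressed from 5–10 ng cRNA in Xenopus oocytes. Clamped at −40 mV. Currents evoked by 100 μM glutamate with 3 μM compound, expressed as % of control without compound. Mean ± SEM, 4–10 oocytes; paired t-test.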

For data set [6], the target named is T1, Glutamate NMDA receptor; Grin1/Grin2b (Rattus norvegicus). Nature of the data set: Antagonist activity at rat recombinant NR1/NR2B receptor expressed in Xenopus laevis oocytes assessed as voltage-independent inhibition of glutamate/glycine-induced current at 0.054 uM by two electrode voltage clamp method. The data set is classed as functional, cell-based. The note with it: Oocyte. The method in brief: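 Rat NR1/NR2B oocytes were voltage clamped and the current–voltage relation recorded for 50 μM glutamate plus 30 μM glycine, with and without 0.054 μM compound coapplied; n = 5.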

The nature of data set [7]: Antagonist activity at rat NR1/NR2B receptor deltaATD mutant expressed in Xenopus laevis oocytes assessed as inhibition of glutamate/glycine-induced current by two electrode voltage clamp method. The data set is classed as functional, cell-based. The note with it: Oocyte. The method in brief:
(§2)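 Xenopus oocytes expressing NR1/NR2 (wild type or amino terminal domain deletion mutant) recorded by TEVC at −40 mV, room temperature, pH 7.4–7.6, with EDTA 10 μM. Maximal glutamate/glycine applied alone, then with 5–8 successive compound concentrations. Leak-corrected; responses under 50 nA excluded. IC50 from fitted composite curve. NR1/NR2A oocytes were pre-incubated in 50 μM BAPTA-AM.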

Data set [8] concerns the target Ionotropic glutamate receptor NMDA 1/2D (Rattus norvegicus) (UniProt P35439+Q62645). Nature of the data set: Antagonist activity at rat recombinant NR1/NR2D receptor expressed in Xenopus laevis oocytes assessed as inhibition of glutamate/glycine-induced current at 3 uM by two electrode voltage clamp method relative to control. In kind it is functional, cell-based. Conditions: Oocyte. The method in brief: as §1

Data set [9] has as its target Glutamate receptor ionotropic, kainate 2 (Rattus norvegicus) (UniProt P42260). Nature of the data set: Antagonist activity at rat recombinant GluR6 expressed in Xenopus laevis oocytes assessed as inhibition of concanavalin A/glutamate-induced current at 3 uM by two electrode voltage clamp method relative to control. In kind it is functional, cell-based. Conditions: Oocyte. The method in brief: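 Oocytes expressing homomeric GluR6 (5–10 ng cRNA) pretreated 5 min with 10 μM concanavalin-A. Currents evoked by 100 μM glutamate at −40 mV, with or without 3 μM compound, and given as percent of control. Mean ± SEM of 4–10 oocytes; paired t-test.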

The target in data set [10] is hERG (KCNH2) (Homo sapiens, UniProt Q12809). Nature of the data set: Displacement of [3H]astemizole from human recombinant ERG expressed in HEK293 cells at 10 uM. The note with it: HEK293 cells expressing human recombinant ERG, probe [3H]astemizole, read-out: Activity. The data set is classed as cell-based.
Chain of hERG (KCNH2) (Q12809 whole entry): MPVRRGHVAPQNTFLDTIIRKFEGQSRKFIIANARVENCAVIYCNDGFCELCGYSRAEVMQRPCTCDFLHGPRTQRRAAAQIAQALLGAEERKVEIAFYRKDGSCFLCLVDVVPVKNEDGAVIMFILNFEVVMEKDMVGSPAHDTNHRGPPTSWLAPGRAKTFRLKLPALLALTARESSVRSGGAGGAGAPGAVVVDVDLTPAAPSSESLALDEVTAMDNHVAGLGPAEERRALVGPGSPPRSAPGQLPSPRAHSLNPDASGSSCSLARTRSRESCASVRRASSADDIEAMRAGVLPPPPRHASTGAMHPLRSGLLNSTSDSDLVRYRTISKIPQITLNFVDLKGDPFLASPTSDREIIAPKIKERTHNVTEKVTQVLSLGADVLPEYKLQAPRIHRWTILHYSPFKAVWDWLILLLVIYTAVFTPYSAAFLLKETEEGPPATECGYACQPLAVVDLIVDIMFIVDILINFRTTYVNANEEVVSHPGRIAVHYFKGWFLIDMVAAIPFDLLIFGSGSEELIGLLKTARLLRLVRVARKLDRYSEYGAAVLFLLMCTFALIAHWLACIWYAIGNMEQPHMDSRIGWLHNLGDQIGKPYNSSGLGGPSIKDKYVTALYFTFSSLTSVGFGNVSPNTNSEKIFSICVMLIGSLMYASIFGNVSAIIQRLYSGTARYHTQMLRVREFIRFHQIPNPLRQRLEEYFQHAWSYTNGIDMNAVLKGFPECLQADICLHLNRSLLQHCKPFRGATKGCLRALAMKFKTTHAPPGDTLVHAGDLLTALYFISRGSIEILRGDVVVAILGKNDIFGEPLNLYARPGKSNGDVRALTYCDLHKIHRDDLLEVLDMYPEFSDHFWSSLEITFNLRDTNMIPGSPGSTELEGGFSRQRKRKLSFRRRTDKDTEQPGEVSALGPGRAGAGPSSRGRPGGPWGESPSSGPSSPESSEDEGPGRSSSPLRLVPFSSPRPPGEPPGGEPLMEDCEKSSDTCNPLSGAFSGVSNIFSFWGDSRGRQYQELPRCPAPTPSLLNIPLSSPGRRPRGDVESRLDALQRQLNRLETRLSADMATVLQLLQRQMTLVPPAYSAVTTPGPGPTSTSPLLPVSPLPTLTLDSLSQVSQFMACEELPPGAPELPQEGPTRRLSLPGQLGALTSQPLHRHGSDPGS
Data set [11] has as its target Ionotropic glutamate receptor NMDA 1/2D (Rattus norvegicus, UniProt P35439+Q62645). Briefly: Antagonist activity at rat recombinant NR1/NR2D receptor expressed in Xenopus laevis oocytes assessed as inhibition of glutamate/glycine-induced current by two electrode voltage clamp method. In kind it is functional, cell-based, Oocyte. The method, boiled down:
as §2

The species entered for data set [12] is Rattus norvegicus. Briefly: Inhibition of voltage-gated sodium channel in Sprague-Dawley rat cortical neuron at 3 uM by whole cell patch clamp technique.

The source made the active and inactive calls. No cut-off for these calls is given here.

Chain of Glutamate receptor ionotropic, NMDA 1/NMDA 2B (Q01097 whole entry, other chains not shown): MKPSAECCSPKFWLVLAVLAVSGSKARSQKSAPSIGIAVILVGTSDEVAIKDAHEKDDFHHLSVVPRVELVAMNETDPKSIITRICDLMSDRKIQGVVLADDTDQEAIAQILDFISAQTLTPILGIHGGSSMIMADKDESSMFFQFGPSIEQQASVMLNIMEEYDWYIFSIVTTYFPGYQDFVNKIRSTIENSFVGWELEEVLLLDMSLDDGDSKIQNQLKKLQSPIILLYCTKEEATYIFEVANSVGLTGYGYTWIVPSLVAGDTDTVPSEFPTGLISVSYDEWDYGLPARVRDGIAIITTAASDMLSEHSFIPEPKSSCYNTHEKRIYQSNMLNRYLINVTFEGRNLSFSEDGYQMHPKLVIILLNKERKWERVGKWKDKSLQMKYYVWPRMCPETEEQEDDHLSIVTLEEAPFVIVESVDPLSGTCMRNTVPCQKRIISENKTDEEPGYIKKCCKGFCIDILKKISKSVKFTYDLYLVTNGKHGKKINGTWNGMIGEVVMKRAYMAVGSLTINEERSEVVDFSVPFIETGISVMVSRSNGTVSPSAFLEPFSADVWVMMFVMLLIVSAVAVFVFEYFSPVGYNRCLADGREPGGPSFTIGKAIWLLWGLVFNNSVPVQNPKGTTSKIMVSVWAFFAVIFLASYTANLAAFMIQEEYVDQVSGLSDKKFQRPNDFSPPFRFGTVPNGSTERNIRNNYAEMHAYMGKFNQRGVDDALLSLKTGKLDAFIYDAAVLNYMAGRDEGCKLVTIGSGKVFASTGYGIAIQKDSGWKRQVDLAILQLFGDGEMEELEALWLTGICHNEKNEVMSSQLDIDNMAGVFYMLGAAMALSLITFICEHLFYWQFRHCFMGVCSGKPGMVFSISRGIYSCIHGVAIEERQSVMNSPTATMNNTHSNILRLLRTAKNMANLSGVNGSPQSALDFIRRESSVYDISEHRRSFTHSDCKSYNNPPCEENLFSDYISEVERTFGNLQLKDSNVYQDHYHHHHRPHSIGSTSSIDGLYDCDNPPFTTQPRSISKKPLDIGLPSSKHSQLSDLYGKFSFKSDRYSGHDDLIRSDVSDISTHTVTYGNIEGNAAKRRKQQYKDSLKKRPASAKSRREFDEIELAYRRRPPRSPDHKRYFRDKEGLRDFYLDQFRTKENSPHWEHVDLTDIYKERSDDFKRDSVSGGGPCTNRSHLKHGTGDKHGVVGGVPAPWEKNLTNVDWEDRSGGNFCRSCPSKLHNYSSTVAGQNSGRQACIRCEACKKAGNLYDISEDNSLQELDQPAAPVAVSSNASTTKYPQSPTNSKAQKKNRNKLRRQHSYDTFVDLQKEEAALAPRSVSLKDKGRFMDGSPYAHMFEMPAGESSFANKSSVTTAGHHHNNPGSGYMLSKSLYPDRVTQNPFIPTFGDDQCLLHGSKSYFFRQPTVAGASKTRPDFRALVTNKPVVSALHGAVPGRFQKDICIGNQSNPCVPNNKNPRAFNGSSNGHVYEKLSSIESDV
Chain of Glutamate receptor 1 (Rattus norvegicus) (P19490 whole entry): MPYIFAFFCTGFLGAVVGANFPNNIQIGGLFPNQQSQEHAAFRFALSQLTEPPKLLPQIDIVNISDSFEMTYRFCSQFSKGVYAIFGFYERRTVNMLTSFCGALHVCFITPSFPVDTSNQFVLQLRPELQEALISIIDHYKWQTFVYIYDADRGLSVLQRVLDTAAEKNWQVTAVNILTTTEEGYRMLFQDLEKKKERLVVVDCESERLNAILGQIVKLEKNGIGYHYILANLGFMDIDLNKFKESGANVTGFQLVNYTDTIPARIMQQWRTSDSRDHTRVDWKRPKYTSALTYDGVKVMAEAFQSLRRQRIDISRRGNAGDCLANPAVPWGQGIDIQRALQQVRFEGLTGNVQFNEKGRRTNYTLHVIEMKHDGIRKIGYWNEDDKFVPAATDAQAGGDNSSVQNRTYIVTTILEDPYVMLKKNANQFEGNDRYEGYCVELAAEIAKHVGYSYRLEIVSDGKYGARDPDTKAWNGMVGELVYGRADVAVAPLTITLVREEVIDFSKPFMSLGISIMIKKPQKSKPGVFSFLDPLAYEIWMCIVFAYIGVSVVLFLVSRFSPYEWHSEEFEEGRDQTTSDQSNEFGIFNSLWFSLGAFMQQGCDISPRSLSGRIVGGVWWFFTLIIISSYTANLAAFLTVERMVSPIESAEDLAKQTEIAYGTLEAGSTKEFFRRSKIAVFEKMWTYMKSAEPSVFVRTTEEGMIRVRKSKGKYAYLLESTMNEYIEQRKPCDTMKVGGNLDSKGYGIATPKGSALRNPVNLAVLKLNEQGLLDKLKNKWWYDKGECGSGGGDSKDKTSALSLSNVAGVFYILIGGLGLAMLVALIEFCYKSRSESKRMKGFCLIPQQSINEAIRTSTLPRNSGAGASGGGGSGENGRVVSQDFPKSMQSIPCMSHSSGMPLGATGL
Chain of Glutamate receptor ionotropic, kainate 2 (Rattus norvegicus) (P42260 whole entry): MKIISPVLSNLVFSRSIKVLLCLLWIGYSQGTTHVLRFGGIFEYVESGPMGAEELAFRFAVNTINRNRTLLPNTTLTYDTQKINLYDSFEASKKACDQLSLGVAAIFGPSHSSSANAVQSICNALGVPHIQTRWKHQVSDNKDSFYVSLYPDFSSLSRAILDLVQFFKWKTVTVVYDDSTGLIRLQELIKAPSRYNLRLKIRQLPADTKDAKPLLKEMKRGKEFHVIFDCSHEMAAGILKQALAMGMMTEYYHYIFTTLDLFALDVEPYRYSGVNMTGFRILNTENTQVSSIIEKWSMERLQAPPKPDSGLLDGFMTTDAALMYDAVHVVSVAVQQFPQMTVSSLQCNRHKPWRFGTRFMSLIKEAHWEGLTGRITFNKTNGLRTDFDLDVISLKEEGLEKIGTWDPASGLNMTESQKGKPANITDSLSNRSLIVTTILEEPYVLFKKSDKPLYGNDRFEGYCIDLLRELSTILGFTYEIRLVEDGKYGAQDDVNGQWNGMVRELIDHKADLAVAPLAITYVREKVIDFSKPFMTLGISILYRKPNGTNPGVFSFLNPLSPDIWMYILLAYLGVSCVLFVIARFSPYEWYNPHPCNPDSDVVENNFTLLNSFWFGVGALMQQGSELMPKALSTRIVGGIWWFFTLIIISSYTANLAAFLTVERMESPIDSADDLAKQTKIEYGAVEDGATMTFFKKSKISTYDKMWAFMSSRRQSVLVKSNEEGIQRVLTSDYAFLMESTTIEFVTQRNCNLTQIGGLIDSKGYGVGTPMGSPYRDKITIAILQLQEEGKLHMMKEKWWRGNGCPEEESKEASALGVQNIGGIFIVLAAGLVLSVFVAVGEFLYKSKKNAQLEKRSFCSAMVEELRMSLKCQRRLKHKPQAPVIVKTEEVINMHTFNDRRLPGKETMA

The IC50 is the point on the concentration scale where inhibition reaches its midpoint. With `CS(=O)(=O)Nc1ccc(OCC(=O)NCCNc2ccc(Cl)c(Cl)c2)cc1`, the inhibition result in data set [1] and in data set [6] was “Active” throughout. The inhibition in data set [2] turned out to be 90%. The values for the IC50 in data set [3], in data set [7] and in data set [11] were 36 nM, 563 µM and 107 µM, respectively. In addition, the % response in [4] came to 16%; in data set [5] it was 101%; in data set [8], 91%; in data set [9], 99%. Also, the inhibition at 10 µM in data set [10] came to 43%. The inhibition entry in [12] was “inactive”.
